These results are taken from ChEMBL document CHEMBL1140263, “Structure-based design, synthesis, and study of potent inhibitors of beta-ketoacyl-acyl carrier protein synthase III as potential antimicrobial agents” (J Med Chem, 2005).

≈ marks a conversion by molar mass, not a printed value.

One may read the IC50 as the concentration that inhibits the measured activity by half. High values mean a need for much substance, low ones inhibition by little substance. In general, MIC refers to the smallest concentration in the dilution series that meets the test's criterion for growth inhibition.

Assay [1] has as its target T1, Beta-ketoacyl-[acyl-carrier-protein] synthase III (Haemophilus influenzae (strain ATCC 51907 / DSM 11121 / KW20 / Rd), UniProt P43711).
T1 sequence (P43711 whole entry): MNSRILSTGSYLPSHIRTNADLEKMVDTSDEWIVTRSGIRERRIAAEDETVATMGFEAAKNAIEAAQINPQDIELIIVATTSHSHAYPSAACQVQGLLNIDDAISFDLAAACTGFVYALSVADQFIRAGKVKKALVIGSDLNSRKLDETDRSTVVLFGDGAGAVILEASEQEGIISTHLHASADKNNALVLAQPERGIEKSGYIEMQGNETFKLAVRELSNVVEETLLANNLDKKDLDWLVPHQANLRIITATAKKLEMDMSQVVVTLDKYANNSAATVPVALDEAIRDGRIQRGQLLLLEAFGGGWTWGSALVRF
Put plainly: Inhibitory concentration against Haemophilus influenzae beta-Ketoacyl-acyl carrier protein synthase III. An outline of the steps:
(§1)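 Coupled FabD/FabH radiometric assay with His-tagged or tagless FabH expressed in E. coli BL21(DE3). The mix held 100 mM sodium phosphate pH 7.0, 2 mM DTT, 1 mM MgCl₂, 12.5 µM E. coli holo-ACP, 10 nM FabD and 3-5 nM FabH. Malonyl-CoA was added for 1 min, then acetyl-CoA plus [³H]acetyl-CoA, NADH and NADPH for 19 min. TCA-precipitated protein was counted by liquid scintillation; DMSO ≤2% final.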

Assay [2] deals with T2, Beta-ketoacyl-[acyl-carrier-protein] synthase III (Streptococcus pyogenes serotype M3 (strain ATCC BAA-595 / MGAS315), UniProt P0DB00).
T2 sequence (P0DB00 whole entry): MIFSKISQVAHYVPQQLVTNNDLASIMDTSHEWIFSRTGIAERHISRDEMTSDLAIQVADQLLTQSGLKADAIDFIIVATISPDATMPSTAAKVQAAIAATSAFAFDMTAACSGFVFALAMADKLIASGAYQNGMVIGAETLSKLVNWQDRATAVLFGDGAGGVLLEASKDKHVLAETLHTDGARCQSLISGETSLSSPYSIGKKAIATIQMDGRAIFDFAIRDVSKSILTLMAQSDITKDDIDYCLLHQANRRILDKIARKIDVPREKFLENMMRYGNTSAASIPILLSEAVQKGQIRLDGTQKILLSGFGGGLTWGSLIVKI
As to the kind of experiment: Inhibitory concentration against Streptococcus pyogenes beta-Ketoacyl-acyl carrier protein synthase III. Summed up: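 S. pyogenes FabH (10 nM, His-tagged or tagless, expressed in E. coli BL21(DE3)) was run in a coupled assay with 10 nM FabD, 12.5 µM holo-ACP, 100 mM sodium phosphate pH 7.0, 2 mM DTT and 1 mM MgCl₂. Malonyl-CoA was added for 1 min, then [³H]acetyl-CoA/acetyl-CoA with NADH and NADPH for 19 min. The reaction was stopped with cold TCA and the pellet read by scintillation. Inhibitor DMSO ≤2%.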

Assay [3] deals with T3, Beta-ketoacyl-[acyl-carrier-protein] synthase III (Enterococcus faecalis (strain ATCC 700802 / V583), UniProt Q820T1).
T3 sequence (Q820T1 whole entry): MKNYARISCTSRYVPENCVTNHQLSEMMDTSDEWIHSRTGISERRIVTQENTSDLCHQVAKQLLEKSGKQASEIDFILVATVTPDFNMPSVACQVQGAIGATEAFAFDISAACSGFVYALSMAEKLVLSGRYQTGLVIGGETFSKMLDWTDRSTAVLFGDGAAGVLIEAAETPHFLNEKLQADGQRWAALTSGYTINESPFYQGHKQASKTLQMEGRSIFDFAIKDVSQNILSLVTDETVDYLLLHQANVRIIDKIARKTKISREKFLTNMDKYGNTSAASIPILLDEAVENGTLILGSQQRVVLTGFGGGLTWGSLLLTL
As to the kind of experiment: Inhibitory concentration against Enterococcus faecalis beta-Ketoacyl-acyl carrier protein synthase III. Summed up:
as §1

Assay [4] addresses T4, Beta-ketoacyl-[acyl-carrier-protein] synthase III (Staphylococcus aureus subsp. aureus Mu50, UniProt P68795).
T4 sequence (P68795 whole entry): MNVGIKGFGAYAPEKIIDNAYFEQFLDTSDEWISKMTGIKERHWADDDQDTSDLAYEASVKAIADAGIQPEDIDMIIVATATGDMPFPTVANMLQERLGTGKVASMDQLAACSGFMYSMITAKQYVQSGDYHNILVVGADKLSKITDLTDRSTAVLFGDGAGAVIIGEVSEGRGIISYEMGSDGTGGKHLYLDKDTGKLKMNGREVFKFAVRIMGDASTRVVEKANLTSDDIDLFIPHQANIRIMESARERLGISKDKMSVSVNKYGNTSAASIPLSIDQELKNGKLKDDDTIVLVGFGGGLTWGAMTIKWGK
Put plainly: Inhibitory concentration against Staphylococcus aureus beta-Ketoacyl-acyl carrier protein synthase III. An outline of the steps: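 Coupled FabD/FabH radiometric assay, 100 µL final, pH 7.0: 100 mM sodium phosphate, 2 mM DTT, 1 mM MgCl2, 12.5 µM E. coli holo-ACP, 10 nM FabD, 20 nM S. aureus FabH (His-tagged or tagless, expressed in E. coli BL21(DE3)). FabD started with malonyl-CoA for 1 min. Acetyl-CoA plus [3H]acetyl-CoA, NADH and NADPH then added; FabH reaction 19 min. Stopped with TCA; pellet counted by liquid scintillation. DMSO ≤2% final.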

Assay [5] concerns Streptococcus pyogenes. Put plainly: Minimum inhibitory concentration against Streptococcus pyogenes NZ131. The assay is classed as functional.
Assay [6] in a line: Minimum inhibitory concentration against Enterococcus faecalis VRE 583. The format is functional, Enterococcus faecalis V583.
For assay [7], the system named is Staphylococcus aureus. As to the kind of experiment: Minimum inhibitory concentration against Staphylococcus aureus MRSA 703. The assay is classed as functional.
In assay [8] the test system is Escherichia coli. As to the kind of experiment: Minimum inhibitory concentration against Escherichia coli TolC- mutant in presence of membrane permeablizing agent polymyxin B. The format is functional.
In assay [9] the test system is Neisseria meningitidis. Put plainly: Minimum inhibitory concentration against Neisseria meningitides MC58 in presence of membrane permeablizing agent polymyxin B. The format is functional.
Assay [10] deals with Streptococcus pneumoniae. Put plainly: Minimum inhibitory concentration against Streptococcus pneumonia ATCC 6301. The assay is classed as functional.

As to `O=C(Nc1cccc(O)c1C(=O)O)c1ccc(Br)c(Oc2ccccc2)c1`, the IC50 came out at 20000 nM in [1], 34 nM in assay [2], 62 nM in assay [3] and 12300 nM in [4]. Moreover, the MIC in assay [5] was 11.3 µg/mL (≈ 26.4 µM); in assay [6], > 45 µg/mL; in assay [7], 45 µg/mL (≈ 105 µM); in assay [8], 2.8 µg/mL; in assay [9], 2.8 µg/mL; in [10], 45 µg/mL (≈ 105 µM).

Turning to `O=C(Nc1cccc(O)c1C(=O)O)c1ccc(-c2ccccc2)c(Oc2ccccc2)c1`, the IC50 in assay [1] amounted to 2400 nM; in assay [2], 4 nM; in [3], 4 nM; in [4] it was 3800 nM. In addition, the MIC was 5.6 µg/mL (≈ 13.2 µM) in assay [5]; > 45 µg/mL in assay [6]; 22 µg/mL (≈ 51.7 µM) in [7]; 1.4 µg/mL in assay [8]; 1.4 µg/mL in assay [9]; 22 µg/mL (≈ 51.7 µM) in assay [10].

As for `CS(=O)(=O)c1ccc(-c2ccc(C(=O)Nc3ccccc3C(=O)O)cc2Oc2ccccc2)cc1`, the IC50 is > 100000 nM in [1], 3 nM in assay [2], 28 nM in assay [3] and 24000 nM in assay [4]. Also, the MIC in assay [5] was 22 µg/mL (≈ 45.1 µM); in [6], > 45 µg/mL; in [7], 45 µg/mL (≈ 92.3 µM); in assay [8], 5.6 µg/mL; in [9], 5.6 µg/mL; in assay [10], 45 µg/mL (≈ 92.3 µM).
